S1P4 agonist: activates the human S1P4 receptor; AID 1509; S1P4-expressing cell line, agonist reporter assay; activation, % at 4.98 µM; O95977; 0.35% of 220,000 active; in the data active = activation above about 11%;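 also: 0% = DMSO vehicle and 100% = reference agonist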
Dynein transport: dynein cargo transport inhibition; 3617.4 mouse cells, GR-EGFP nuclear translocation imaging; test concentration mostly 20 µM; stimulated with dexamethasone, 1 µM; active compounds read low; 0.47% of 220,000 active; z-score, hits read low;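 active = plate z-score of nuclear minus cytoplasmic receptor signal below a set negative limit, without overly bright fluorescence or cell loss, cut at about -3.5 in these data, passing the limit was not always enough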;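 also: z-score of nuclear minus cytoplasmic ring GR-EGFP intensity difference per well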
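medium = tetracycline-free induction medium containing charcoal-stripped FBS | also added = 1.0 µM final dexamethasone stimulus | schedule = 48 h induction, 1 h compound, 30 min dex at 37 °C | technique = fixed, Hoechst-stained cells imaged at 10x for EGFP | measure = GR-EGFP nuclear translocation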
Calb biofilm kill: mixtures killing C. albicans biofilm. C. albicans biofilm persisters + clotrimazole, fluorescence viability; primary screen in compound mixtures of four per well. inhibition, % at 7.6 µM. AID 1242. 0.02% of 120,000 active;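 active = inhibition above 30.3% in the primary screen of four-compound pools, then above 30% when the compound was retested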;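 also: compounds exposed to preformed 24 h biofilms for 48 h; 0% = untreated biofilm control and 100% = clotrimazole plus chlorhexidine kill blank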
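Incubation: 24 h biofilm formation, then 48 h compound exposure, 37 °C | Material: C. albicans biofilms | Buffer or medium: RPMI/MOPS medium, pH 7.0 | Measured by: 2-h Alamar Blue fluorescence, 535/590 nm excitation/emission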
S1P4 antag: antagonists of human S1P4 receptor. O95977. S1P4-expressing cells, antagonist mode, reporter read-out. inhibition, % at 4.98 µM. 0.26% of 220,000 active. AID 1510; in the data active = inhibition above about 29%;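 also: 0% = wells stimulated with agonist and 100% = vehicle wells without agonist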
Tb hexokinase: blocks Trypanosoma brucei hexokinase 1 activity | recombinant TbHK1, G6PDH-coupled NADH A340 | 0.11% of 220,000 active | AID 1430 | inhibition, % at 10 µM;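 active = inhibition of 50% or more in the single-dose primary screen; inactive = inhibition below 50%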
S1P3 antag: antagonists of human S1P3 receptor | Q99500 | CHO S1P3 NFAT-BLA reporter, FRET fluorescence, antagonist mode | inhibition, % at 4.98 µM | 0.27% of 170,000 active;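 active = inhibition above the plate cutoff, the mean inhibition of test wells on that plate plus 3 SD, cut at about 28% in these data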;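 also: cells challenged with S1P at its EC80 of 0.8 µM; blue over green emission ratio from cleaved BLA substrate after 4 h stimulation; 0% = S1P-stimulated wells and 100% = unstimulated DMSO-only wells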
S1P4 antag cf: confirmation of human S1P4 receptor antagonists. shares compounds with S1P4 antag. S1P4-expressing cell line, antagonist mode, reporter read-out. inhibition, % at 4.98 µM. 71% of 520 active. AID 1524; in the data active = inhibition above about 30%
S1P1 antagonist: counter-screen for S1P4 antagonists: antagonists of human S1P1; shares compounds with S1P4 antag; cell-based S1P1 antagonist counterscreen, inhibition; AID 1564; 37% of 520 active; inhibition, % at 4.98 µM; in the data active = inhibition above about 40%;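 also: receptor stimulated with S1P near its EC80; 0% = agonist stimulated wells and 100% = vehicle only wells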
Target sequence (P21453 whole entry, looked up): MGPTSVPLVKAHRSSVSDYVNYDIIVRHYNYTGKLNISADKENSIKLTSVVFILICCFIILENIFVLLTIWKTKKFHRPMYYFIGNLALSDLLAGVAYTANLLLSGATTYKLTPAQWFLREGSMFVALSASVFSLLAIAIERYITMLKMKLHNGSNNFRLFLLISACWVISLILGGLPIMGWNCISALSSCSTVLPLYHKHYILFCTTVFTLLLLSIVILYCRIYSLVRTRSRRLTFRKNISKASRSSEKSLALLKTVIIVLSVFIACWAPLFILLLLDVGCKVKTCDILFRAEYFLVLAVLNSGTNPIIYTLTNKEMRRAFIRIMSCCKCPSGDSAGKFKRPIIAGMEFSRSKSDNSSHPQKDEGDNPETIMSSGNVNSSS
Starred values were filed as active, the others as inactive; x = no result shown. Shown are actives, neighbours in structure and some others; about 1.3% of the full set was active somewhere.

SMILES	S1P4 agonist	Dynein transport	Calb biofilm kill	S1P4 antag	Tb hexokinase	S1P3 antag	S1P4 antag cf	S1P1 antagonist
CCOc1ccc(NC(=O)Nc2cc(OCC(F)(F)F)cc(OCC(F)(F)F)c2)cc1	-2	-0.16	19	90*	0	9	113*	-26
O=C(Nc1ccc(F)cc1F)Nc1ccccc1C(=O)NCCN1CCNC1=O	0	0.35	15	31*	4	-19	-14	11
CCOc1ccc2nc(CN3CCN(Cc4ccsc4)C(CCO)C3)ccc2c1 (stereo not given)	-1	1.8	9	-16	-5	-2	x	x
Cc1c(NC(=O)Cn2cc([N+](=O)[O-])cn2)c(=O)n(-c2ccccc2)n1C	0	1.7	-10	-38	-13	-31	x	x
CCOC(=O)c1nc2sc(C)c(C)c2c(=O)[nH]1	5	-0.33	x	-24	-20	-38	x	x
CSc1cccc(CN2CCCC(CO)(Cc3cccc(Cl)c3)C2)c1 (stereo not given)	-2	-1.4	1	-7	12	-5	x	x
O=C(Nc1nnc(-c2cccs2)o1)C1CC1	0	-0.36	17	31*	-17	-8	7	6
O=C(/C=C/c1ccc([N+](=O)[O-])cc1)c1cccnc1	1	-1.1	12	34*	-15	-4	79*	52*
COc1cc2c3nnc(-c4ccccc4)c-3cn(Cc3ccccc3F)c2cc1OC	-5	1.4	13	84*	-4	11	86*	128*
CCOc1ccc(-c2nc(-c3ccccc3)no2)cc1OCC	1	-0.85	x	78*	6	-13	-3	-42
CC1=C(C(=O)Nc2ccc([N+](=O)[O-])cc2)C(c2cccc(C(F)(F)F)c2)NC(=S)N1c1ccccc1 (stereo not given)	-1	-0.47	x	31*	-17	x	33*	15
CCn1cc(CN2CCCC(C(=O)c3ccc(-c4ccccc4)cc3)C2)cn1 (stereo not given)	0	0.43	19	-4	-1	12	x	x
CC(NC(=O)CN(c1cccc(C(F)(F)F)c1)S(=O)(=O)c1ccc(Cl)c([N+](=O)[O-])c1)c1ccccc1 (stereo not given)	0	-1.6	12	44*	-1	-18	87*	53*
COc1ccc(C2C(Oc3ccccc3)C(=O)N2c2cc(C)ccc2C)cc1OC (stereo not given)	1	-1.1	x	-25	-6	x	x	x
N#Cc1cc(-c2ccccc2)nc(NN)n1	0	-0.53	28	1	-20	-3	x	x
COc1ccc(CCNC(=O)Nc2cccc([N+](=O)[O-])c2)cc1	1	-0.15	6	-7	8	-3	x	x
O=C(/C=C/c1cccc(Cl)c1)c1nc2ccccc2[nH]1	0	-2.7	x	56*	-9	x	104*	10
CCOc1ccc(-c2nc(-c3ccncc3)no2)cc1OCC	0	-0.94	x	-14	0	-3	x	x
O=C1c2cccc3c([N+](=O)[O-])ccc(c23)C(=O)N1Cc1cccnc1	2	-0.34	21	72*	-11	7	95*	42*
COc1ccc(Nc2cc(C)c3ccc(O)cc3n2)cc1	0	-0.13	4	88*	-25	-6	65*	30
Cc1cc(OC(=O)c2ccc(S(=O)(=O)N3CCOCC3)cc2)c([N+](=O)[O-])c(=O)[nH]1	-1	1.6	9	5	8	-6	x	x
CC/C(O)=C1\C(=O)CCCC1=NCCc1nc2ccccc2[nH]1	-4	2.3	-2	8	0	-29	x	x
CN1CCN(c2ccc(CNS(=O)(=O)Cc3cccc(C(F)(F)F)c3)cc2)CC1	3	-0.61	17	-3	1	23	x	x
COC(=O)c1cc(=O)n(-c2ccc(F)cc2)c(=Nc2ccc(F)cc2)s1	4	-4.2*	17	29*	-7	13	100*	76*
Fc1c(F)c(F)c(/C=N/NC(=S)Nc2cccnc2)c(F)c1F	-3	-1.4	0	40*	-5	-4	66*	19
SMILES	S1P4 agonist	Dynein transport	Calb biofilm kill	S1P4 antag	Tb hexokinase	S1P3 antag	S1P4 antag cf	S1P1 antagonist
O=C(O)COc1ccccc1/C=C1\SC(=S)N(c2cccnc2)C1=O	-1	0.65	16	-1	-16	-17	x	x
O=C(NCc1ccco1)c1ccccc1-c1nc(-c2ccccc2)no1	1	-1	x	30*	-1	x	-2	-2
COc1ccc(OC)c(C2=C/C(=C/c3ccccn3)C(=O)O2)c1	2	-0.57	11	4	-13	6	x	x
CCN1CCc2c(sc(NC(=S)NC(=O)c3ccco3)c2C(N)=O)C1	1	-0.25	11	6	-51	-19	x	x
COc1ccccc1C(=O)Nc1nc2cc3c(cc2s1)OCCO3	-1	-0.49	17	13	-19	-2	x	x
Cc1nn(C)c(Cl)c1C(=O)NCC(=O)O	0	-0.25	7	7	-1	-13	x	x
Oc1ccc2ccccc2c1N=Nc1ccccn1	-4	-0.69	x	50*	2	x	78*	83*
Cc1nn(C)cc1/C=N/NC(=O)CSc1ccccn1	1	-0.58	26	4	-4	-8	x	x
COc1ccc(C(=O)C(CCC(CNC(C)(C)C)C(=O)c2ccc(OC)cc2)CNC(C)(C)C)cc1 (stereo not given)	-6	-2.1	-6	73*	3	18	37*	22
CC1=CC(C)(C)Nc2ccc(OC(=O)c3ccco3)cc21	1	-1.3	x	30*	-3	-26	56*	30
Cc1ccc(S(=O)(=O)Nc2cccc3ncccc23)s1	1	-1	x	47*	18	-19	108*	109*
CC1=C(C)/C(=N\OS(=O)(=O)c2ccccc2)C=CC1=O	-1	-2.4	x	42*	-2	x	69*	10
COc1ccc(N2CC(C(=O)OCC(=O)NCc3ccccc3)CC2=O)cc1 (stereo not given)	1	-0.71	x	1	1	x	x	x
Cc1cc(Nc2ccccc2)nc2cc(O)ccc12	0	1.1	16	92*	-14	-15	81*	41*
COc1ccc(CSC2=CS(=O)(=O)c3ccccc3N2)cc1	2	-0.62	17	-2	-7	-11	x	x
COc1ccc(CNc2cc(NCCCO)c([N+](=O)[O-])c3nonc23)cc1	2	-0.58	18	-15	-19	-5	x	x
COc1ccc(C(=O)Nc2cc(Cl)ccc2OC(=O)c2ccc(OC)cc2)cc1	2	-0.22	x	-23	0	x	x	x
CCOC(=O)COc1ccccc1/C=C\[N+](=O)[O-]	-1	-3.6*	13	33*	14	10	114*	72*
CN(Cc1ccccc1)C(=O)CCC(=O)N(C)Cc1ccccc1	0	-0.44	x	-9	6	-28	x	x

Screening results from PubChem.
